Reference: ChEMBL document CHEMBL1132144, “Synthesis of 9-O-substituted derivatives of 9-hydroxy-5, 6-dimethyl-6H-pyrido[4,3-b]carbazole-1-carboxylic acid (2-(dimethylamino)ethyl)amide and their 10- and 11-methyl analogues with improved antitumor activity” (J Med Chem, 1999)

How the values were obtained:
B16 = test: Inhibition of murine B16 melanoma cell proliferation measured by the MTT assay; format: functional, cell-based; conditions: Mus musculus
Procedure, shortened: (§1)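 Murine L1210 leukemia and B16 melanoma cells were grown in RPMI 1640 with 10% fetal calf serum, 2 mM L-glutamine, penicillin/streptomycin and 10 mM HEPES (pH 7.4). Cells were exposed to nine serial drug dilutions in triplicate for about four doubling times (L1210 48 h, B16 96 h), then read by microculture tetrazolium (MTT) assay. IC50 is the concentration halving optical density versus untreated controls, averaged over ≥2 independent experiments.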

L1210 = test: Inhibition of murine L1210 leukemia cell proliferation measured by the MTT assay; format: functional, cell-based; conditions: Mus musculus; procedure, shortened: as §1
Mus musculus [1] = test: Long-term survivors among 7 mice infected with B16 melanoma, scored on day 90 at 320 mg/kg dose on day 1; format: functional
Mus musculus [2] = test: Long-term survivors among 7 mice infected with P388 leukemia, scored on day 60 at 320 mg/kg dose on day 1; format: functional
Procedure, shortened: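 B6D2F1 mice in groups of 6–7 received 10^6 P388 cells ip on day 0. Dihydrochloride salts dissolved in water were injected iv on day 1 or on days 1, 5 and 9, at three doses and then five. Read-outs were % T/C (median survival treated/control × 100) and long-term survivors on day 60, both at the optimal dose (no toxic death, weight loss <20%).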

Mus musculus [3] = test: Percent median survival time of mice injected with P388 leukemia, at a intravenous compound dose of 80 mg/kg
Mus musculus [4] = test: Percent median survival time of mice injected with P388 leukemia, at a intravenous compound dose of 320 mg/kg
Mus musculus [5] = test: Long-term survivors among 6 mice infected with P388 leukemia, scored on day 60 at 80 mg/kg dose; format: functional
Procedure, shortened: (§2)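 B6D2F1 mice in groups of 6–7 were inoculated ip on day 0 with 10^6 P388 cells. Dihydrochloride salts were dissolved in water and given iv on day 1 or on days 1, 5 and 9. Doses ranged from a low nontoxic dose to a toxic one. Long-term survivors were counted at day 60.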

Mus musculus [6] = test: Long-term survivors among 6 mice infected with P388 leukemia, scored on day 60 at 40 mg/kg dose; format: functional; procedure, shortened: as §2
Mus musculus [7] = test: Percent median survival time of mice intraperitoneally injected with P388 leukemia was determined from tested at 80 mg/kg at day1 dose to that of control; format: functional; conditions: route intraperitoneal
Procedure, shortened: (§3)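 P388 leukemia in B6D2F1 mice (groups of 6–7), 10^6 cells inoculated ip on day 0. Dihydrochloride salts were dissolved in water and given iv on day 1 or on days 1, 5, 9. Three doses were tested, then five if active. %T/C = median survival treated/control × 100, reported at the optimal dose (no toxic death, weight loss <20%), from one or two representative experiments.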

Mus musculus [8] = test: Percent median survival time of mice intraperitoneally injected with P388 leukemia was determined from tested at 40 mg/kg at day1,5,9 dose to that of control; format: functional; conditions: route intraperitoneal; procedure, shortened: as §3
Mus musculus [9] = test: Percent median survival time of mice injected with B16 melanoma, at a intraperitoneal compound dose of 20 mg/kg
Mus musculus [10] = test: Long-term survivors among 6 mice infected with B16 melanoma, scored on day 90 at 10 mg/kg dose on day 1; format: functional
Mus musculus [11] = test: Long-term survivors among 6 mice infected with P388 leukemia, scored on day 60 at 10 mg/kg dose on day 1; format: functional; procedure, shortened: as §2
Mus musculus [12] = test: Percent median survival time of mice injected with P388 leukemia, at a subcutaneous compound dose of 10 mg/kg; format: functional
Mus musculus [13] = test: Percent median survival time of mice injected with P388 leukemia, at a intravenous compound dose of 5 mg/kg
Mus musculus [14] = test: Percent median survival time of mice injected with B16 melanoma, at a intraperitoneal compound dose of 10 mg/kg
Mus musculus [15] = test: Long-term survivors among 7 mice infected with B16 melanoma, scored on day 90 at 20 mg/kg dose on day 1; format: functional
Mus musculus [16] = test: Long-term survivors among 7 mice infected with P388 leukemia, scored on day 90 at 20 mg/kg dose on day 1; format: functional
Mus musculus [17] = test: Percent median survival time of mice injected with P388 leukemia, at a subcutaneous compound dose of 20 mg/kg on day 1, 5, 9; format: functional
Mus musculus [18] = test: Long-term survivors among 12 mice infected with P388 leukemia, scored on day 60 at 10 mg/kg dose; format: functional; procedure, shortened: as §2
Mus musculus [19] = test: Long-term survivors among 12 mice infected with P388 leukemia, scored on day 60 at 20 mg/kg dose; format: functional; procedure, shortened: as §2
Mus musculus [20] = test: Percent median survival time of mice intraperitoneally injected with P388 leukemia was determined from tested at 10 mg/kg at day1,5,9 dose to that of control; format: functional; procedure, shortened: as §3
Mus musculus [21] = test: Percent median survival time of mice intraperitoneally injected with P388 leukemia was determined from tested at 20 mg/kg at day1 dose to that of control; format: functional; conditions: route intraperitoneal; procedure, shortened: as §3
Mus musculus [22] = test: Long-term survivors among 13 mice infected with B16 melanoma, scored on day 90 at 0.3-0.6 mg/kg dose
Mus musculus [23] = test: Percent median survival time of mice injected with B16 melanoma, at a intraperitoneal compound dose of 0.3-0.6 mg/kg
Mus musculus [24] = test: Long-term survivors among 12 mice infected with P388 leukemia, scored on day 60 at 320 mg/kg dose; format: functional; procedure, shortened: as §2
Mus musculus [25] = test: Long-term survivors among 12 mice infected with P388 leukemia, scored on day 60 at 80 mg/kg dose; format: functional; procedure, shortened: as §2
Mus musculus [26] = test: Percent median survival time of mice intraperitoneally injected with P388 leukemia was determined from tested at 80 mg/kg at day1,5,9 dose to that of control; format: functional; conditions: route intraperitoneal; procedure, shortened: as §3

Cc1c2ccnc(C(=O)NCCN(C)C)c2cc2c3cc(OC(=O)CCC(NC(=O)OC(C)(C)C)C(=O)O)ccc3n(C)c12 (stereo not given)
IC50 (B16): 4 nM
IC50 (L1210): 89.3 nM
LTS (Mus musculus [1]): 0
LTS (Mus musculus [2]): 0
T/C (Mus musculus [3]): >614%
T/C (Mus musculus [4]): >614%

Cc1c2ccnc(C(=O)NCCN(C)C)c2cc2c3cc(OC(=O)N(C)C)ccc3n(C)c12
IC50 (B16): 2670 nM
IC50 (L1210): 1850 nM
LTS (Mus musculus [5]): 0
LTS (Mus musculus [6]): 0
T/C (Mus musculus [7]): 124%
T/C (Mus musculus [8]): 119%
T/C (Mus musculus [9]): 161%

Cc1c2ccnc(C(=O)NCCN(C)C)c2cc2c3cc(OC(=O)CCC(=O)OCc4ccccc4)ccc3n(C)c12
IC50 (B16): 9.9 nM
IC50 (L1210): 47.4 nM
LTS (Mus musculus [10]): 1
LTS (Mus musculus [11]): 0
T/C (Mus musculus [12]): 111%
T/C (Mus musculus [13]): 96%
T/C (Mus musculus [14]): 169%

CCOCCC(=O)Oc1ccc2c(c1)c1cc3c(C(=O)NCCN(C)C)nccc3c(C)c1n2C
IC50 (B16): 3 nM
IC50 (L1210): 5.7 nM
LTS (Mus musculus [15]): 0
LTS (Mus musculus [16]): 0
T/C (Mus musculus [17]): 222%
T/C (Mus musculus [14]): 157%

Cc1c(O)ccc2c1c1cc3c(C(=O)NCCN(C)C)nccc3c(C)c1n2C
IC50 (B16): 0.2 nM
IC50 (L1210): 3.5 nM
LTS (Mus musculus [18]): 0
LTS (Mus musculus [19]): 0
T/C (Mus musculus [20]): 223%
T/C (Mus musculus [21]): 211%
LTS (Mus musculus [22]): 0
T/C (Mus musculus [23]): 144%

Cc1c2ccnc(C(=O)NCCN(C)C)c2cc2c3cc(OC(=O)OCCCC(=O)O)ccc3n(C)c12
IC50 (B16): 4.8 nM
IC50 (L1210): 64 nM
LTS (Mus musculus [24]): 8
LTS (Mus musculus [25]): 7
T/C (Mus musculus [26]): >600%
T/C (Mus musculus [9]): 167%
